pKi: −log10 of the molar value. Bounds are passed on as bounds.

Our source for the Ki values is ChEMBL document CHEMBL1123980, “Serotonergic properties of spiroxatrine enantiomers” (J Med Chem, 1988).

In assay [1] the target is T1, 5-hydroxytryptamine receptor 1A (Rattus norvegicus, UniProt P19327).
T1 sequence (P19327 whole entry): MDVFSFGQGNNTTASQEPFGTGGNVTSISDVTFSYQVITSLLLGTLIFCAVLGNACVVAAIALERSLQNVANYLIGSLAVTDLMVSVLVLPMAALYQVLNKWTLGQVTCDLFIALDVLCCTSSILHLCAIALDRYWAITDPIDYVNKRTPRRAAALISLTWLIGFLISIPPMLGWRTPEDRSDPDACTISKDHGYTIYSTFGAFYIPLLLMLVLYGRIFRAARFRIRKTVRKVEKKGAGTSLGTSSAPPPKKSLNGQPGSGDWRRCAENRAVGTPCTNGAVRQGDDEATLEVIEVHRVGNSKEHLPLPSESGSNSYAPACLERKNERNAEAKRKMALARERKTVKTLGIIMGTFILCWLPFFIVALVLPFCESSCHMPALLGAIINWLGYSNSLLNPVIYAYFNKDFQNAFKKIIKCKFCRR
Description: Binding affinity against 5-hydroxytryptamine 1A receptor of rat was determined using [3H]8-OH-DPAT in binding assay. The gist of the method: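 Rat (male Sprague-Dawley) cerebral cortex membranes, washed 4 times with a 10 min 37 °C preincubation, 10 mg wet tissue/mL. 1 nM [3H]-8-OH-DPAT in 50 mM Tris, 3 mM CaCl2, pargyline, pH 7.4; 15 min, 37 °C; filtration on PEI-treated GF/B filters, scintillation counting. Nonspecific binding with 10 µM 5-HT. IC50 read graphically and converted to apparent Ki (Cheng-Prusoff).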

Assay [2] addresses 5-hydroxytryptamine receptor 1B (Rattus norvegicus, UniProt P28564). Description: Binding affinity towards 5-hydroxytryptamine 1B receptor in rat was determined using 50 uL of [125I]ICYP in binding assay. The gist of the method:
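[125I]ICYP at 150 pM final, in Tris/CaCl2/pargyline medium with 60 µM (-)-isoproterenol to block β-adrenergic sites. 15 min at 37 °C; ice-cold phosphate dilution, GF/B filtration, gamma counting. Nonspecific binding with 10 µM 5-HT.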

The target of assay [3] is Serotonin 2 (5-HT2) receptor (Rattus norvegicus, UniProt P30994+P08909+P14842). Nature of the assay: Binding affinity towards serotonin 5-hydroxytryptamine 2 receptor of rat determined using 0.5 nM of [3H]ketanserin in binding assay. In kind it is protein assay. In outline:
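0.5 nM [3H]ketanserin in the same buffer, no CaCl2 or pargyline; 15 min at 37 °C; filtration and scintillation counting. Nonspecific binding with 10 µM methysergide. IC50 read graphically and converted to apparent Ki (Cheng-Prusoff).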

For assay [4], the target named is T2, Adrenergic receptor alpha-1 (Rattus norvegicus, UniProt P15823+P23944+P43140).
T2 sequence (P15823 whole entry): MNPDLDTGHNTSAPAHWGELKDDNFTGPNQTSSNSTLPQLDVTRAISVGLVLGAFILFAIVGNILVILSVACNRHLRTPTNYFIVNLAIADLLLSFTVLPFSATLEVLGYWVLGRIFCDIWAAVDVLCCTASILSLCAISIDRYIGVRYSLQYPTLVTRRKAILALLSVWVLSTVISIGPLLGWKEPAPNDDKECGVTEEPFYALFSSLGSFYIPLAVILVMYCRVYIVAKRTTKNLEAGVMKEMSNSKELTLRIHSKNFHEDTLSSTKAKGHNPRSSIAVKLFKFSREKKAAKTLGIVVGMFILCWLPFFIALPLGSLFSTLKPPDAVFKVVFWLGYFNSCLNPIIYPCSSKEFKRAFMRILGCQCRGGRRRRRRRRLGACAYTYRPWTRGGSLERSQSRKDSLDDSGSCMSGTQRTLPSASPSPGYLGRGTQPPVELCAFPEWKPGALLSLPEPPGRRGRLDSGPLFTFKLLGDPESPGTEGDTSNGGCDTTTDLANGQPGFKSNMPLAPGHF
T2 sequence (P23944 whole entry): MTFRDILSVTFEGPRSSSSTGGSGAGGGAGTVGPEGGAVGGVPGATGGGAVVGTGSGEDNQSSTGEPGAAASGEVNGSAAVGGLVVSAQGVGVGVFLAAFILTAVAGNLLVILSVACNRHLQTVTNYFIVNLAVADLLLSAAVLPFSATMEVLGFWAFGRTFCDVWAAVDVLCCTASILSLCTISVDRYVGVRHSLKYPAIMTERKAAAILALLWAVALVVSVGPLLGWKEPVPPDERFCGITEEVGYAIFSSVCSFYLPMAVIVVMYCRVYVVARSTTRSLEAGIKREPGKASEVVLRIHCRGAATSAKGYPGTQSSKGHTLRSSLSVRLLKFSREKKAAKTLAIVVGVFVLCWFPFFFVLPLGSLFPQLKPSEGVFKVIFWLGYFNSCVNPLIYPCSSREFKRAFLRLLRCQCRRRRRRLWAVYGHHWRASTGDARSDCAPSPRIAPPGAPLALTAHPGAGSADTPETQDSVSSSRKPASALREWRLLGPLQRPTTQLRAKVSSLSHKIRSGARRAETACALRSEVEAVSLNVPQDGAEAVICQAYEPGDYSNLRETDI
T2 sequence (P43140 whole entry): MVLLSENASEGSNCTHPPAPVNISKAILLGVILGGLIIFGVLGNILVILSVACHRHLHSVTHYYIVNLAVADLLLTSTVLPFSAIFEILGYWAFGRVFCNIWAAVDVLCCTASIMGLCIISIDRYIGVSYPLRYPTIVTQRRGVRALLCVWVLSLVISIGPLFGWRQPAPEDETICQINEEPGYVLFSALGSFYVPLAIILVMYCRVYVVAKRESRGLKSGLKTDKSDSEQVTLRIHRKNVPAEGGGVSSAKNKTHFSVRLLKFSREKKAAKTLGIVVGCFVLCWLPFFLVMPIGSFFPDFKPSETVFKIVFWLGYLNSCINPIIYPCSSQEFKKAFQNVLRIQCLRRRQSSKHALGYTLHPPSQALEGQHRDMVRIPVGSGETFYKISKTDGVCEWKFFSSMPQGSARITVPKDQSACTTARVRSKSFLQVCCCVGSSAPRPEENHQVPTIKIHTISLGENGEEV
Nature of the assay: Binding affinity against alpha-1 adrenergic receptor of rat was determined using 0.5 nM of [3H]WB-4101 in binding assay. In kind it is protein assay. The gist of the method: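 Washed rat cerebral cortex membranes at 10 mg wet tissue/mL, under the 8-OH-DPAT assay conditions (Tris/CaCl2/pargyline, pH 7.4, 15 min, 37 °C, filtration). Final [3H]WB4101 0.5 nM, with 1 µM 5-HT added to mask 5-HT1A sites. Nonspecific binding with 1 µM prazosin. Apparent Ki from graphical IC50 via Cheng-Prusoff.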

The next assay addresses D(2) dopamine receptor (Rattus norvegicus, UniProt P61169). Nature of the assay: Binding affinity against Dopamine receptor D2 of rat was determined using 2 nM of [3H]sulpiride in binding assay. The gist of the method: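 Striatal membranes from male Sprague-Dawley rats in Tris buffer with 108 mM NaCl, 4.7 mM KCl, 1.3 mM CaCl2, pH 7.4, 4 mg wet tissue/mL. Final [3H]sulpiride 2 nM; incubated 20 min at 37 °C, then vacuum filtration. Specific binding defined with 1 µM spiperone. IC50 read graphically and converted to apparent Ki (Cheng-Prusoff).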

Sequence of D(2) dopamine receptor (P61169 whole entry): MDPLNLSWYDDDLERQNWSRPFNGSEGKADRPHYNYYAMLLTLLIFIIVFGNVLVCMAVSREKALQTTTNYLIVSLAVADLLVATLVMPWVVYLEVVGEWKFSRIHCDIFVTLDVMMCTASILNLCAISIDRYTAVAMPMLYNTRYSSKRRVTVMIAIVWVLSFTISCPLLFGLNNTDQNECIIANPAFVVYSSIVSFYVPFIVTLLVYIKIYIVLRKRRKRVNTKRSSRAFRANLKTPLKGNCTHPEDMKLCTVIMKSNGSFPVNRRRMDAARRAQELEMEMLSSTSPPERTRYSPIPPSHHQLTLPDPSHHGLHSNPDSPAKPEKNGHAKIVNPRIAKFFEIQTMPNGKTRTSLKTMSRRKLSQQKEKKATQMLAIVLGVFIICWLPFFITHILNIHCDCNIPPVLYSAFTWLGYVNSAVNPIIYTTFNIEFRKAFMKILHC
Sequence of 5-hydroxytryptamine receptor 1B (P28564 whole entry): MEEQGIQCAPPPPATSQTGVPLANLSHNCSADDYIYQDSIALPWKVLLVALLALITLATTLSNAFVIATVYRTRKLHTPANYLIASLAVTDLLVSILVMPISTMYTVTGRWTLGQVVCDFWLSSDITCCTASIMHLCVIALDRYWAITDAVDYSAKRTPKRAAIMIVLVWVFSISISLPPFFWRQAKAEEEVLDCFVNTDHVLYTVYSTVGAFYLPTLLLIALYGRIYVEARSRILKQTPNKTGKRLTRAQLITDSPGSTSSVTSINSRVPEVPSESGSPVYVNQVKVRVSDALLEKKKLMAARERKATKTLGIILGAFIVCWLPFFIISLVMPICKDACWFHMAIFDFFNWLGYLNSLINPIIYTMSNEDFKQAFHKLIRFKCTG

By pKi is commonly meant the negative decadic logarithm of the Ki, by convention in mol/L. Lower therefore signals a high Ki. As usually defined, the Ki is a measure of affinity in units of concentration, obtained from inhibition or displacement. Turning to `O=C1NCN(c2ccccc2)C12CCN(CC1COc3ccccc3O1)CC2` (stereo in doubt; (-)) [SPIROXATRINE], the negative logarithm of the Ki (pKi) in assay [1] was 8.72; in assay [2], less than 5.00; on D(2) dopamine receptor it was 9.66. For the same molecule, the Ki in assay [3] stood at 113 nM; in assay [4], 149 nM.
In the case of `O=C1NCN(c2ccccc2)C12CCN(CC1COc3ccccc3O1)CC2` (stereo in doubt; (+)) [SPIROXATRINE], the negative logarithm of the Ki (pKi) in assay [1] is 7.68; in assay [2] it was less than 5.00; on D(2) dopamine receptor it was 8.84. Moreover, the Ki came out at 858 nM in assay [3] and 1050 nM in assay [4].
